{"source": "ChEMBL document CHEMBL2417498", "about": "“Design and synthesis of 6,7-methylenedioxy-4-substituted phenylquinolin-2(1H)-one derivatives as novel anticancer agents that induce apoptosis with cell cycle arrest at G2/M phase” (Bioorg Med Chem, 2013)", "key": {"[1]": {"assay": "Cytotoxicity against human H460 cells after 48 hrs by MTT assay", "type": "functional, cell-based", "conditions": "NCI-H460, 48 h", "procedure,_shortened": "(§1)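 Log-phase tumour cells grown in RPMI-1640 with 10% FBS, penicillin/streptomycin and 1% L-glutamine at 37 °C, 5% CO2. Cells treated with vehicle or a range of concentrations for 48 h. Growth measured by MTT reduction, absorbance at 570 nm. IC50 is the concentration giving 50% proliferation inhibition, from 3 independent experiments.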"}, "[2]": {"assay": "Cytotoxicity against human Hep3B cells after 48 hrs by MTT assay", "type": "functional, cell-based, Hep 3B2", "procedure,_shortened": "(§2)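 Detroit 551 normal skin cells and Hep 3B hepatoma cells grown in DMEM with 10% FBS, penicillin/streptomycin and 1% L-glutamine at 37 °C, 5% CO2. Log-phase cells treated with vehicle or a range of concentrations for 48 h. MTT reduction read at 570 nm. IC50 (50% proliferation inhibition) taken from 3 independent experiments.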"}, "SK-OV-3": {"tested_on": "SK-OV-3", "assay": "Cytotoxicity against human SKOV3 cells after 48 hrs by MTT assay", "type": "functional, cell-based", "conditions": "SK-OV-3, 48 h", "procedure,_shortened": "as §1"}, "HL-60 [3]": {"tested_on": "HL-60", "assay": "Cytotoxicity against human HL60 cells after 48 hrs by MTT assay", "type": "functional, cell-based", "conditions": "HL-60, 48 h", "procedure,_shortened": "as §1"}, "[4]": {"assay": "Cytotoxicity against human 2774 cells after 48 hrs by MTT assay", "type": "functional, cell-based"}, "MCF7": {"tested_on": "MCF7", "assay": "Cytotoxicity against human MCF7 cells after 48 hrs by MTT assay", "type": "functional, cell-based", "conditions": "MCF7, 48 h", "procedure,_shortened": "as §1"}, "NCI-H460 [5]": {"tested_on": "NCI-H460", "assay": "Induction of apoptosis in human H460 cells assessed as caspase3 cleavage at 1 to 5 uM by Western blot analysis", "type": "functional, cell-based", "procedure,_shortened": "(§3)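 H460 cells exposed 24 h at the indicated concentrations; lysates cleared at 12,000 g, protein quantified by Bradford, resolved on 10% SDS-polyacrylamide gels, blotted to nitrocellulose and detected by chemiluminescence.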"}, "NCI-H460 [6]": {"tested_on": "NCI-H460", "assay": "Increase in CDK1 expression in human H460 cells after 24 hrs by Western blot analysis", "type": "functional, cell-based", "procedure,_shortened": "as §3"}, "HL-60 [7]": {"tested_on": "HL-60", "assay": "Decrease in CDK1 expression in human HL60 cells after 24 hrs by Western blot analysis", "type": "functional, cell-based", "procedure,_shortened": "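HL-60 cells treated 24 h at the indicated concentrations, harvested, lysed (30 min on ice, 12,000 g spin), protein by Bradford; samples run on 10% SDS-PAGE, transferred to nitrocellulose, immunodetected by chemiluminescence.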"}, "[8]": {"assay": "Cell cycle arrest in human H460 cells assessed as accumulation at G2/M phase at 5 uM after 24 hrs by propidium iodide staining-based FACS analysis (reference value: 10.73%)", "type": "functional", "conditions": "NCI-H460", "procedure,_shortened": "(§4)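 H460 cells treated 24 h with 1.0, 2.5 or 5.0 µM; washed in PBS, fixed overnight in 70% ice-cold ethanol at −20 °C, stained 30 min in the dark with 0.1% Triton X-100, 0.2 mg/mL RNase and 20 µg/mL propidium iodide; DNA content by flow cytometry, phase distribution from histogram modelling.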"}, "[9]": {"assay": "Cell cycle arrest in human H460 cells assessed as accumulation at G2/M phase at 1 uM after 24 hrs by propidium iodide staining-based FACS analysis (reference value: 10.73%)", "type": "functional", "conditions": "NCI-H460", "procedure,_shortened": "as §4"}, "[10]": {"assay": "Cell cycle arrest in human H460 cells assessed as accumulation at S phase at 2.5 uM after 24 hrs by propidium iodide staining-based FACS analysis (reference value: 43.08%)", "type": "functional", "conditions": "NCI-H460", "procedure,_shortened": "as §4"}, "[11]": {"assay": "Cell cycle arrest in human H460 cells assessed as accumulation at S phase at 1 uM after 24 hrs by propidium iodide staining-based FACS analysis (reference value: 43.08%)", "type": "functional", "conditions": "NCI-H460", "procedure,_shortened": "as §4"}, "[12]": {"assay": "Cell cycle arrest in human H460 cells assessed as accumulation at G0/G1 phase at 5 uM after 24 hrs by propidium iodide staining-based FACS analysis (reference value: 46.19%)", "type": "functional", "conditions": "NCI-H460", "procedure,_shortened": "as §4"}, "[13]": {"assay": "Cell cycle arrest in human H460 cells assessed as accumulation at G0/G1 phase at 2.5 uM after 24 hrs by propidium iodide staining-based FACS analysis (reference value: 46.19%)", "type": "functional", "conditions": "NCI-H460", "procedure,_shortened": "as §4"}, "[14]": {"assay": "Cell cycle arrest in human H460 cells assessed as accumulation at G0/G1 phase at 1 uM after 24 hrs by propidium iodide staining-based FACS analysis (reference value: 46.19%)", "type": "functional", "conditions": "NCI-H460", "procedure,_shortened": "as §4"}, "[15]": {"assay": "Cell cycle arrest in human H460 cells assessed as accumulation at sub G1 phase at 5 uM after 24 hrs by propidium iodide staining-based FACS analysis (reference value: 3.07%)", "type": "functional", "conditions": "NCI-H460", "procedure,_shortened": "as §4"}, "[16]": {"assay": "Cell cycle arrest in human H460 cells assessed as accumulation at sub G1 phase at 1 uM after 24 hrs by propidium iodide staining-based FACS analysis (reference value: 3.07%)", "type": "functional", "conditions": "NCI-H460", "procedure,_shortened": "as §4"}, "HL-60 [17]": {"tested_on": "HL-60", "assay": "Cell cycle arrest in human HL60 cells assessed as accumulation at G2/M phase at 0.25 uM after 24 hrs by propidium iodide staining-based FACS analysis (reference value: 10.51%)", "type": "functional"}, "HL-60 [18]": {"tested_on": "HL-60", "assay": "Cell cycle arrest in human HL60 cells assessed as accumulation at S phase at 1 uM after 24 hrs by propidium iodide staining-based FACS analysis (reference value: 49.69%)", "type": "functional"}, "HL-60 [19]": {"tested_on": "HL-60", "assay": "Cell cycle arrest in human HL60 cells assessed as accumulation at S phase at 0.5 uM after 24 hrs by propidium iodide staining-based FACS analysis (reference value: 49.69%)", "type": "functional"}, "HL-60 [20]": {"tested_on": "HL-60", "assay": "Cell cycle arrest in human HL60 cells assessed as accumulation at G0/G1 phase at 0.25 uM after 24 hrs by propidium iodide staining-based FACS analysis (reference value: 39.80%)", "type": "functional"}, "HL-60 [21]": {"tested_on": "HL-60", "assay": "Cell cycle arrest in human HL60 cells assessed as accumulation at sub G1 phase at 0.5 uM after 24 hrs by propidium iodide staining-based FACS analysis (reference value: 0.35%)", "type": "functional"}, "HL-60 [22]": {"tested_on": "HL-60", "assay": "Cell cycle arrest in human HL60 cells assessed as accumulation at sub G1 phase at 1.0 uM after 24 hrs by propidium iodide staining-based FACS analysis (reference value: 0.35%)", "type": "functional"}, "NCI-H460 [23]": {"tested_on": "NCI-H460", "assay": "Induction of apoptosis in human H460 cells assessed as appearance of nuclear fragmentation at 1 to 5 uM after 24 hrs by Hoechst 33258 staining-based microscopy", "type": "functional, cell-based", "procedure,_shortened": "(§5)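 H460 plated at 5×10⁴ cells/well and incubated 24 h with 1.0, 2.5 or 5.0 µM; stained with 5 µg/mL Hoechst 33258 for 10 min, washed twice in PBS, fixed in 4% paraformaldehyde 10 min at 25 °C; nuclei scored for chromatin condensation, fragmentation and apoptotic bodies by fluorescence microscopy; 0.1% DMSO control.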"}, "NCI-H460 [24]": {"tested_on": "NCI-H460", "assay": "Induction of apoptosis in human H460 cells assessed as chromatin condensation at 1 to 5 uM after 24 hrs by Hoechst 33258 staining-based microscopy", "type": "functional, cell-based", "procedure,_shortened": "as §5"}, "HL-60 [25]": {"tested_on": "HL-60", "assay": "Induction of apoptosis in human HL60 cells assessed as appearance of apoptotic bodies at 0.25 to 1 uM after 24 hrs by Hoechst 33258 staining-based microscopy", "type": "functional, cell-based", "procedure,_shortened": "(§6)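 HL-60 seeded at 1×10⁵ cells/well, treated 24 h with 0.25, 0.5 or 1.0 µM; nuclei stained 10 min with 5 µg/mL Hoechst 33258, PBS-washed twice, fixed 10 min in 4% PFA at 25 °C; apoptotic morphology imaged by fluorescence microscopy against 0.1% DMSO-treated cells.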"}, "HL-60 [26]": {"tested_on": "HL-60", "assay": "Induction of apoptosis in human HL60 cells assessed as appearance of nuclear fragmentation at 0.25 to 1 uM after 24 hrs by Hoechst 33258 staining-based microscopy", "type": "functional, cell-based", "procedure,_shortened": "as §6"}, "Detroit 551": {"tested_on": "Detroit 551", "assay": "Cytotoxicity against human Detroit 551 cells after 48 hrs by MTT assay", "type": "cell-based", "conditions": "Detroit 551, 48 h", "procedure,_shortened": "as §2"}}, "note": "Active and inactive are the calls of the source. The calls are words filed in the database; no cut-off is given here."}
{"smiles": "COc1ccc(-c2cc(=O)[nH]c3cc4c(cc23)OCO4)c(OC)c1", "values": [{"measurement": "IC50", "setting": "[1]", "result": 900, "unit": "nM"}, {"measurement": "IC50", "setting": "[2]", "result": 1000, "unit": "nM"}, {"measurement": "IC50", "setting": "SK-OV-3", "result": 400, "unit": "nM"}, {"measurement": "IC50", "setting": "HL-60 [3]", "result": 400, "unit": "nM"}, {"measurement": "IC50", "setting": "[4]", "result": 400, "unit": "nM"}, {"measurement": "IC50", "setting": "MCF7", "result": 6000, "unit": "nM"}, {"measurement": "Activity", "setting": "NCI-H460 [5]", "result": "Active"}, {"measurement": "Activity", "setting": "NCI-H460 [6]", "result": "Dose-dependent effect"}, {"measurement": "Activity", "setting": "HL-60 [7]", "result": "Dose-dependent effect"}, {"measurement": "Activity", "setting": "[8]", "result": 68.2, "unit": "%"}, {"measurement": "Activity", "setting": "[9]", "result": 54.4, "unit": "%"}, {"measurement": "Activity", "setting": "[10]", "result": 18.8, "unit": "%"}, {"measurement": "Activity", "setting": "[11]", "result": 44.1, "unit": "%"}, {"measurement": "Activity", "setting": "[12]", "result": 9.37, "unit": "%"}, {"measurement": "Activity", "setting": "[13]", "result": 9.6, "unit": "%"}, {"measurement": "Activity", "setting": "[14]", "result": 1.57, "unit": "%"}, {"measurement": "Activity", "setting": "[15]", "result": 11.2, "unit": "%"}, {"measurement": "Activity", "setting": "[16]", "result": 10.8, "unit": "%"}, {"measurement": "Activity", "setting": "HL-60 [17]", "result": 11.87, "unit": "%"}, {"measurement": "Activity", "setting": "HL-60 [18]", "result": 46.99, "unit": "%"}, {"measurement": "Activity", "setting": "HL-60 [19]", "result": 30.16, "unit": "%"}, {"measurement": "Activity", "setting": "HL-60 [20]", "result": 41.36, "unit": "%"}, {"measurement": "Activity", "setting": "HL-60 [21]", "result": 27.86, "unit": "%"}, {"measurement": "Activity", "setting": "HL-60 [22]", "result": 19.65, "unit": "%"}, {"measurement": "Activity", "setting": "NCI-H460 [23]", "result": "Active"}, {"measurement": "Activity", "setting": "NCI-H460 [24]", "result": "Active"}, {"measurement": "Activity", "setting": "HL-60 [25]", "result": "Active"}, {"measurement": "Activity", "setting": "HL-60 [26]", "result": "Active"}, {"measurement": "IC50", "setting": "Detroit 551", "result": "> 25000", "unit": "nM"}]}
